Calls of active or inactive are those of the source. The calls are words filed in the database; no cut-off is given here.
Tests used:
Escherichia coli [1] = experiment: Distribution of Escherichia coli AB1157 IL05 new born cells containing eight ori foci at 8 ug/ml after 14 hrs incubation; format: functional
Procedure, shortened: (§1)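 IL05(pWX6) (LacI-CFP/TetR-YFP marking ori and ter arrays) grown at 37°C in M9-sodium acetate with required amino acids, 100 μg/ml ampicillin, 0.5 mM IPTG, 40 ng/ml anhydrotetracycline. AMK added at OD600 0.05. After 14 h, cells placed on 1% agarose-PBS pads, imaged (×100, phase plus fluorescence). 200 cells per culture classified by ori/ter foci number; three independent experiments.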

Escherichia coli [2] = experiment: Distribution of Escherichia coli AB1157 IL05 new born cells containing duplicated ori and ter foci at 16 ug/ml after 14 hrs incubation; format: functional; procedure, shortened: as §1
Escherichia coli [3] = experiment: Distribution of Escherichia coli AB1157 IL05 new born cells containing eight ori foci at 32 ug/ml after 14 hrs incubation; format: functional; procedure, shortened: as §1
Escherichia coli [4] = experiment: Distribution of Escherichia coli AB1157 IL05 new born cells containing four ori foci at 8 ug/ml after 14 hrs incubation; format: functional; procedure, shortened: as §1
Escherichia coli [5] = experiment: Distribution of Escherichia coli AB1157 IL05 new born cells containing four ori foci at 16 ug/ml after 14 hrs incubation; format: functional; procedure, shortened: as §1
Escherichia coli [6] = experiment: Distribution of Escherichia coli AB1157 IL05 new born cells containing duplicated sister ori foci at 32 ug/ml after 14 hrs incubation; format: functional; procedure, shortened: as §1
Escherichia coli [7] = experiment: Distribution of Escherichia coli AB1157 IL05 new born cells containing duplicated sister ori foci at 4 ug/ml after 14 hrs incubation; format: functional; procedure, shortened: as §1
Escherichia coli [8] = experiment: Distribution of Escherichia coli AB1157 IL05 new born cells containing duplicated ori and ter foci at 4 ug/ml after 14 hrs incubation; format: functional; procedure, shortened: as §1
Escherichia coli [9] = experiment: Assembly of Z-ring in Escherichia coli AB1157 IL06(pCP12) cells at 4 ug/ml
Escherichia coli [10] = experiment: Distribution of Escherichia coli AB1157 IL05 new born cells containing duplicated ori and ter foci at 32 ug/ml after 14 hrs incubation; format: functional; procedure, shortened: as §1
Escherichia coli [11] = experiment: Sublethal concentration measured by presence of granular bodies in Escherichia coli AB1157 IL05 cells at 4 ug/ml after 14 hrs incubation; format: functional, organism-based
Procedure, shortened: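 IL05(pWX6) grown 14 h at 37°C in acetate minimal medium with AMK added at OD600 0.05. Cells then examined by phase-contrast microscopy in 27% gelatin-containing minimal medium, scoring polar granular bodies and nucleoids.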

Escherichia coli [12] = experiment: Distribution of Escherichia coli AB1157 IL05 new born cells containing duplicated ori and ter foci at 8 ug/ml after 14 hrs incubation; format: functional; procedure, shortened: as §1
Escherichia coli [13] = experiment: Distribution of Escherichia coli AB1157 IL05 new born cells containing one ori and one ter foci at 4 ug/ml after 14 hrs incubation; format: functional; procedure, shortened: as §1
Escherichia coli [14] = experiment: Distribution of Escherichia coli AB1157 IL05 new born cells containing one ori and one ter foci at 16 ug/ml after 14 hrs incubation; format: functional; procedure, shortened: as §1
Escherichia coli [15] = experiment: Distribution of Escherichia coli AB1157 IL05 new born cells containing duplicated sister ori foci at 8 ug/ml after 14 hrs incubation; format: functional; procedure, shortened: as §1
Escherichia coli [16] = experiment: Distribution of Escherichia coli AB1157 IL05 new born cells containing four ori foci at 32 ug/ml after 14 hrs incubation; format: functional; procedure, shortened: as §1
Escherichia coli [17] = experiment: Loss of cell viability in Escherichia coli AB1157 IL05 above 16 ug/ml after 8 hrs incubation; format: functional, organism-based
Escherichia coli [18] = experiment: Distribution of Escherichia coli AB1157 IL05 new born cells containing eight ori foci at 4 ug/ml after 14 hrs incubation; format: functional; procedure, shortened: as §1
Escherichia coli [19] = experiment: Distribution of Escherichia coli AB1157 IL05 new born cells containing four ori foci at 4 ug/ml after 14 hrs incubation; format: functional; procedure, shortened: as §1
Escherichia coli [20] = experiment: Distribution of Escherichia coli AB1157 IL05 new born cells containing one ori and one ter foci at 8 ug/ml after 14 hrs incubation; format: functional; procedure, shortened: as §1
Escherichia coli [21] = experiment: Distribution of Escherichia coli AB1157 IL05 new born cells containing duplicated sister ori foci at 16 ug/ml after 14 hrs incubation; format: functional; procedure, shortened: as §1
Escherichia coli [22] = experiment: Distribution of Escherichia coli AB1157 IL05 new born cells containing eight ori foci at 16 ug/ml after 14 hrs incubation; format: functional; procedure, shortened: as §1
Escherichia coli [23] = experiment: Distribution of Escherichia coli AB1157 IL05 new born cells containing one ori and one ter foci at 32 ug/ml after 14 hrs incubation; format: functional; procedure, shortened: as §1

NCC[C@H](O)C(=O)N[C@@H]1C[C@H](N)[C@@H](O[C@H]2O[C@H](CN)[C@@H](O)[C@H](O)[C@H]2O)[C@H](O)[C@H]1O[C@H]1O[C@H](CO)[C@@H](O)[C@H](N)[C@H]1O [AMIKACIN]
Activity (Escherichia coli [1]): 5% | Activity (Escherichia coli [2]): 34% | Activity (Escherichia coli [3]): 0% | Activity (Escherichia coli [4]): 69% | Activity (Escherichia coli [5]): 46% | Activity (Escherichia coli [6]): 37% | Activity (Escherichia coli [7]): 0% | Activity (Escherichia coli [8]): 48% | Activity (Escherichia coli [9]): 35% | Activity (Escherichia coli [10]): 31% | Activity (Escherichia coli [11]): Active | Activity (Escherichia coli [12]): 36% | Activity (Escherichia coli [13]): 0% | Activity (Escherichia coli [14]): 6% | Activity (Escherichia coli [15]): 0% | Activity (Escherichia coli [16]): 0% | Activity (Escherichia coli [17]): inactive | Activity (Escherichia coli [18]): 8% | Activity (Escherichia coli [19]): 44% | Activity (Escherichia coli [20]): 0% | Activity (Escherichia coli [21]): 3% | Activity (Escherichia coli [22]): 11% | Activity (Escherichia coli [23]): 32%

— ChEMBL document CHEMBL1142132, “Sublethal concentrations of the aminoglycoside amikacin interfere with cell division without affecting chromosome dynamics” (2007)
